GPR7 antagonist: GPR7 receptor antagonists, primary screen, cell-based, fluorescence, single concentration. GPR7-expressing cells, fluorescence antagonist assay. inhibition, % at 4.4 µM. hit rate 1.1% among 290,000. AID 1861, 2009; in the data active = inhibition above about 16%, passing the limit was not always enough;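 also: cells stimulated with the agonist NPW; 0% = agonist with vehicle and 100% = vehicle without agonist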
Target sequence (P48145 whole entry, looked up): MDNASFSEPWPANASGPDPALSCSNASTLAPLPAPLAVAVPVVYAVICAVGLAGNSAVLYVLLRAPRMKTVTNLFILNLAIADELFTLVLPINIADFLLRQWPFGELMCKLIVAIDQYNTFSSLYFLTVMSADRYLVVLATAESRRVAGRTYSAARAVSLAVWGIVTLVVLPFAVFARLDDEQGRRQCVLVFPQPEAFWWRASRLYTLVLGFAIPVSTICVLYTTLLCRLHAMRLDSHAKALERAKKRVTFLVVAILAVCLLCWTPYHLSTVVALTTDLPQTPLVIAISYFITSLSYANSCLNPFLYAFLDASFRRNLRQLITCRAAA
OX1R antag-1: antagonists of human orexin 1 receptor (OX1R) | Orexin/Hypocretin receptor type 1 (Homo sapiens), O43613 | OX1R-expressing cells, FRET antagonist read-out | inhibition, % at 6.6 µM | hit rate 1.8% among 330,000; in the data active = inhibition mostly above about 38%, no sharp cut-off; inactive = mostly below about 40%;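 also: 0% = agonist challenge alone and 100% = reference antagonist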
TAAR1 antag: human TAAR1 antagonists, primary screen, Fluo-8 calcium fluorescence, CHO RD-HGA16 cells | AID 624466, 2012 | hit rate 1.5% among 360,000 | antagonist | inhibition, % at 3 µM;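 active = inhibition above a per-plate cutoff, the mean inhibition of test compounds on that plate plus 3 SD, cut at about 49% in these data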;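 also: 0% = DMSO plus EC80 beta-PEA response and 100% = DMSO alone without agonist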
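Material: RD-HGA16 CHO cells with stable hTAAR1 and Gα16; Dosing: single nominal final test compound concentration of 3 µM; Schedule: seeding 17-24 h prior, 75-min 37 °C, 30-min RT dye loading; Detection: kinetic Fluo-8 calcium fluorescence measurement; Measure: % inhibition from peak post-agonist over basal fluorescence ratio; Benchmarks: vehicle and agonist controls.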
TAAR1 agonist: human TAAR1 agonists, primary screen, Fluo-8 calcium fluorescence, CHO RD-HGA16 cells. Trace amine-associated receptor 1 (Homo sapiens), Q96RJ0. vehicle wells 0%, saturating PEA agonist 100%. activation, % at 3 µM. hit rate 0.99% among 360,000. AID 624467, 2012;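 active = activation above the mean activation of all test compounds in the run plus 3 SD, cut at about 38% in these data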
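Test system: RD-HGA16 (CHO) cells co-expressing Gα16 and hTAAR1 / Benchmarks: DMSO vehicle as 0%, PEA at EC100 as 100% / Repeats: no replicates (n 1) / Measure: % activation from peak over basal fluorescence ratio, DMSO-to-PEA scaled / Timing: 17-24 h plating, Fluo-8 75 min 37 °C, 30 min RT / Technique: kinetic Fluo-8 calcium fluorescence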
OX1R antag-2: OX1R (HCRTR1) antagonists, primary screen, fluorescence, CHO/OX1R cells, Fluo-8 calcium, orexin A. hit rate 0.43% among 330,000. Fluo-8 calcium fluorescence. inhibition, % at 5 µM. AID 434989, 2010;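 active = inhibition above its plate's threshold, mean inhibition of all tested compounds on the plate plus 3 SD, cut at about 37% in these data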;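 also: 0% = orexin A challenge wells and 100% = SB-334867-A antagonist wells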
CHO parental Ca: ATP-evoked calcium signal inhibitors, parental CHO, primary screen, counter-screen for OX1R antagonist project, cell-based, fluorescence, Fluo-8 calcium dye; parental CHO-K1, ATP-induced calcium, Fluo-8 fluorescence; inhibition, % at 5.6 µM; hit rate 0.63% among 330,000; AID 463079, 2010;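 active = inhibition above that plate's mean sample inhibition plus 3 SD, cut at about 26% in these data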;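 also: 0% = ATP-challenged DMSO wells and 100% = DMSO wells without ATP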
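material = parental CHO cells | also added = ATP as calcium-mobilizing challenge | dosing = single point at 5.6 µM | detection = intracellular calcium via Fluo-8 no-wash fluorescent dye | read-out = % inhibition | benchmarks = low control ATP plus DMSO, high control DMSO only | repeats = one well per compound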
OX1R Ca confirm: OX1R (HCRTR1) antagonists, confirmation, fluorescence, CHO/OX1R cells, Fluo-8 calcium, orexin A; shares compounds with OX1R antag-2; orexin A calcium Fluo-8 fluorescence; inhibition, % at 5 µM; hit rate 38% among 1,100; AID 492963, 2010; in the data active = inhibition above about 29%;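 also: 0% = agonist challenge alone and 100% = reference antagonist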
CHO Ca counter: ATP-evoked calcium inhibition in parental CHO, counter-screen for OX1R antagonist project, cell-based, fluorescence, CHO-K1, triplicate; shares compounds with OX1R antag-2; ATP-induced calcium, Fluo-8 fluorescence; inhibition, % at 5.6 µM; hit rate 9.3% among 1,100;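 active = inhibition above a per-plate limit, the mean inhibition of that plate's test compounds plus 3 SD, cut at about 25% in these data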;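 also: 0% = ATP challenge with DMSO and 100% = DMSO without ATP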
OX1R HTRF conf: OX1R (HCRTR1) antagonists, confirmation, cell-based, HTRF | hit rate 49% among 1,800 | shares compounds with OX1R antag-1 | inhibition, % at 6.6 µM | AID 492964, 2010 | OX1R-expressing cells, HTRF antagonist assay; in the data active = inhibition above about 55%;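 also: CHO cells expressing OX1R stimulated with orexin A at about EC80; 0% = agonist challenge alone and 100% = reference antagonist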
CHO-K1 HTRF cnt: signal inhibition in parental CHO-K1 cells, counter-screen for OX1R antagonist project, cell-based, HTRF | shares compounds with OX1R antag-1 | HTRF counterscreen | inhibition, % at 6.6 µM | hit rate 48% among 1,800 | AID 493232, 2011; in the data active = inhibition above about 17%;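 also: 0% = agonist challenge with vehicle and 100% = vehicle alone without agonist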
* = called active by the depositor; · = not tested or not shown. Rows were chosen to be rich in hits. Some 4.6% of all compounds tested hit in one or more screens of this group.

SMILES	GPR7 antagonist	OX1R antag-1	TAAR1 antag	TAAR1 agonist	OX1R antag-2	CHO parental Ca	OX1R Ca confirm	CHO Ca counter	OX1R HTRF conf	CHO-K1 HTRF cnt
Cc1ccn2c(=O)c(NC(=O)c3ccc4c(c3)OCO4)c(C)nc2c1	·	·	-18	27	·	·	·	·	·	·
CCCNC(=O)C1CCC(CNS(=O)(=O)c2cccc3nsnc23)CC1 (configuration not stated)	-17	34	-7	6	8	0	·	·	·	·
CCSc1nnc(NC(=O)c2ccc3ccccc3n2)s1	8	94*	-6	0	79*	-1	43*	-2	92*	7
CN(Cc1ccccc1)C(=O)c1[nH]cnc1C(=O)N[C@@H](Cc1ccccc1)C(=O)OC(C)(C)C	-1	77*	20	10	35	-28	43*	-11	77*	2
Cc1ccc(C(=O)Nc2ccc(Br)c(C(F)(F)F)c2)cc1	-6	51*	13	4	29	-3	6	4	34	12
COc1cccc(-c2oc3c(c2C#CC2(N)CCCCC2)C(O)CCC3)c1 (configuration not stated)	·	·	-14	4	·	·	·	·	·	·
Cc1ccnc(NC(=O)c2oc3ccccc3c2C)c1	·	96*	-12	2	51*	-10	49*	-9	91*	15
O=C(Nc1cccc(Cl)c1)c1ccc(F)c(S(=O)(=O)NCc2cccs2)c1	8	85*	10	18	63*	-17	31*	-5	78*	1
CC(=O)Nc1ccc(-c2cn3c(n2)SCC3)cc1	-11	-4	-14	6	0	0	·	·	·	·
CN1CCCCC(NC(=O)c2ccc(C#N)cc2)C1=O (configuration not stated)	·	·	4	0	·	·	·	·	·	·
O=C(C1CCCN1S(=O)(=O)c1cccc2cccnc12)N1CCn2c1nc1ccccc12 (configuration not stated)	-9	96*	·	·	45*	-6	53*	-5	90*	2
COc1cccc(C(=O)N=c2sc3cc(S(C)(=O)=O)ccc3n2C)c1	-5	56	12	8	30	6	20	6	·	·
CCc1cc2c(nc1CC)CCCN2S(=O)(=O)c1ccc(C#N)cc1	·	·	9	1	·	·	·	·	·	·
COc1cccc(C(=O)Nc2ccc(-c3nnc(-c4ccco4)o3)cc2)c1	-6	77*	47	13	33	-24	34*	-6	71*	20*
O=C(Nc1ccc(OC(F)F)c(Cl)c1)c1cccc(OC(F)F)c1	5	23	·	·	53*	8	12	19	·	·
O=C(Nc1ccc2c(c1)OCCO2)c1ccc2ccccc2n1	-1	107*	1	-1	28	-18	22	3	87*	14
